Laboratory results as given in ChEMBL document CHEMBL1152714, “Design, synthesis and biological evaluation of a novel class of anticancer agents: anthracenylisoxazole lexitropsin conjugates” (Bioorg Med Chem, 2009).
Calls of active or inactive are those of the source. No cut-off for these calls is given here.

Experiments:
[1] = Antitumor activity against human NCI60 cells after 48 hrs by SRB assay; type: functional; settings: NCI60, 48 h
Procedure, shortened: (§1)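 Cells were exposed to the drug continuously for 48 h. Cell viability or growth was estimated with the sulforhodamine B protein assay.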

SF-539 = test: Antitumor activity against human SF539 cells overexpressing c-myc after 48 hrs by SRB assay; type: functional; settings: SF-539, 48 h; procedure, shortened: as §1
Homo sapiens [2] = species on record: Homo sapiens; test: Stabilization of human telomeric G-quadruplex DNA assessed as inhibition of duplex formation at 5 uM by ESI-MS study
Procedure, shortened: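 Time-course ESI-MS was run on a mixture of 5 μM G-quadruplex DNA, 5 μM complementary C-DNA and 5 μM ligand. Ion intensities of single-stranded and duplex DNA were followed as the strands re-hybridized. TMPyP4 was the positive control and no ligand the negative control.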

HOP-92 = test: Antitumor activity against human HOP92 cells overexpressing c-myc after 48 hrs by SRB assay; type: functional; settings: HOP-92, 48 h; procedure, shortened: as §1
HOP-62 = test: Antitumor activity against human HOP62 cells overexpressing c-myc after 48 hrs by SRB assay; type: functional; settings: HOP-62, 48 h; procedure, shortened: as §1
Mus musculus [3] = test: Toxicity in mouse assessed as weight gain at 400 mg/kg, ip after 14 days; type: organism-based; parameters: dose 400 mg/kg, route intraperitoneal; settings: in vivo, 336 h
Procedure, shortened: (§2)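 Acute toxicity was tested in mice at three dose regimens (100, 200 and 400 mg/kg). Body weight was assessed at day 14.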

Mus musculus [4] = test: Toxicity in mouse assessed as weight gain at 100 mg/kg, ip after 14 days; type: organism-based; parameters: dose 100 mg/kg, route intraperitoneal; settings: in vivo, 336 h; procedure, shortened: as §2
Mus musculus [5] = test: Toxicity in mouse assessed as weight gain at 200 mg/kg, ip after 14 days; type: organism-based; parameters: dose 200 mg/kg, route intraperitoneal; settings: in vivo, 336 h; procedure, shortened: as §2
Homo sapiens [6] = species on record: Homo sapiens; test: Binding affinity to human DNA at a drug-DNA ratio of 1:1 by fluorescence experiment
Procedure, shortened: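 Solution fluorescence was measured on histone-free human DNA mixed with the ligand at a 1:1 molar ratio. The shift in λmax was monitored.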

DNA = test: Binding affinity to calf thymus DNA at 10 uM by microarray fluorescence experiment; type: nucleic-acid assay; settings: Bos taurus
Procedure, shortened: (§3)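 DNA was prepared in TE buffer with 10 mM KCl at pH 7.0, to a final concentration of 400 […]. The oligonucleotide was hybridized with Cy3-AP3-dCTP. The ligand was 10 μM in aqueous 25% DMSO. Mixtures were incubated at 37°C for 5 min, then printed on slides. Excitation was at 310, 380, 410 and 485 nm, emission at 530 nm. Slides were read on a microarray scanner at 10 μm resolution.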

Mus musculus [7] = test: Acute toxicity in ip dosed mouse; type: organism-based; settings: in vivo
Procedure, shortened: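 Mice given three dose regimens (100, 200 and 400 mg/kg), with animals followed to day 14 and body weight recorded at day 14 for signs of acute toxicity.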

[8] = Binding affinity to Hurley-oligonucleotide at 10 uM by microarray fluorescence experiment; procedure, shortened: as §3
[9] = biological target: Telomerase reverse transcriptase (Homo sapiens) (UniProt O14746); test: Inhibition of telomerase assessed as telomere elongation by TRAP assay
Sequence of Telomerase reverse transcriptase (Homo sapiens) (O14746 whole entry): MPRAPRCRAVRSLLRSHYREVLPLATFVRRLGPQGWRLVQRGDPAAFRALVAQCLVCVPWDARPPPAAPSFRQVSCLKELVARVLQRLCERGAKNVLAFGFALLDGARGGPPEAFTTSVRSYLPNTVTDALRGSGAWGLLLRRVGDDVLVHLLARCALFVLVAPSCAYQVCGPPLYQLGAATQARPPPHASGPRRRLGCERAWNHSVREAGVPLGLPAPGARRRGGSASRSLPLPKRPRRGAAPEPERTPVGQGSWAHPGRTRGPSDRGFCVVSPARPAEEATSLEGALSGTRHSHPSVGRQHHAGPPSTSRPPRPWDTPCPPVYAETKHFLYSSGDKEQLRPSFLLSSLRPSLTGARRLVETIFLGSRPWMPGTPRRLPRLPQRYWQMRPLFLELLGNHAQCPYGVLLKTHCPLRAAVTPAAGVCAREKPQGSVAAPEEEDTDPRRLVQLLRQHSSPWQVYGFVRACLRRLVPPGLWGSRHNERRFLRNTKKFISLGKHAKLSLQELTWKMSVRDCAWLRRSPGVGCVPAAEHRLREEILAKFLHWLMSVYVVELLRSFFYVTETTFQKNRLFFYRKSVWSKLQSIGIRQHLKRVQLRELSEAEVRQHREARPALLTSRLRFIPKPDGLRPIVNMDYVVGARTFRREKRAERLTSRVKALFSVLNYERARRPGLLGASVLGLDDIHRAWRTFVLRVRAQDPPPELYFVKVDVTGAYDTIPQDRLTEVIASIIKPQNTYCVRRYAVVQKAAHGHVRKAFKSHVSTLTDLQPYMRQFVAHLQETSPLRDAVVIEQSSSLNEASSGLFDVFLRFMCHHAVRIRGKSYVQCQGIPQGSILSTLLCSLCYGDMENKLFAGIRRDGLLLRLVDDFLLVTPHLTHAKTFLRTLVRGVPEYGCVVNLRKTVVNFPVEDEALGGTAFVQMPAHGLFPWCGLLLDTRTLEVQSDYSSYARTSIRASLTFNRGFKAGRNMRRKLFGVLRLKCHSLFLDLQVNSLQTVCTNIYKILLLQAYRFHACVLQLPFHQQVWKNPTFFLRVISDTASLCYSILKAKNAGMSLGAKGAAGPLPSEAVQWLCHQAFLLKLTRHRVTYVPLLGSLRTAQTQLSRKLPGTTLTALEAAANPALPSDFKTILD
Procedure, shortened: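 Telomere elongation was assessed by a TRAP assay with gel electrophoresis read-out.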

[10] = biological target: DNA polymerase I, thermostable (Thermus aquaticus) (UniProt P19821); test: Inhibition of Taq polymerase
Sequence of DNA polymerase I, thermostable (Thermus aquaticus) (P19821 whole entry): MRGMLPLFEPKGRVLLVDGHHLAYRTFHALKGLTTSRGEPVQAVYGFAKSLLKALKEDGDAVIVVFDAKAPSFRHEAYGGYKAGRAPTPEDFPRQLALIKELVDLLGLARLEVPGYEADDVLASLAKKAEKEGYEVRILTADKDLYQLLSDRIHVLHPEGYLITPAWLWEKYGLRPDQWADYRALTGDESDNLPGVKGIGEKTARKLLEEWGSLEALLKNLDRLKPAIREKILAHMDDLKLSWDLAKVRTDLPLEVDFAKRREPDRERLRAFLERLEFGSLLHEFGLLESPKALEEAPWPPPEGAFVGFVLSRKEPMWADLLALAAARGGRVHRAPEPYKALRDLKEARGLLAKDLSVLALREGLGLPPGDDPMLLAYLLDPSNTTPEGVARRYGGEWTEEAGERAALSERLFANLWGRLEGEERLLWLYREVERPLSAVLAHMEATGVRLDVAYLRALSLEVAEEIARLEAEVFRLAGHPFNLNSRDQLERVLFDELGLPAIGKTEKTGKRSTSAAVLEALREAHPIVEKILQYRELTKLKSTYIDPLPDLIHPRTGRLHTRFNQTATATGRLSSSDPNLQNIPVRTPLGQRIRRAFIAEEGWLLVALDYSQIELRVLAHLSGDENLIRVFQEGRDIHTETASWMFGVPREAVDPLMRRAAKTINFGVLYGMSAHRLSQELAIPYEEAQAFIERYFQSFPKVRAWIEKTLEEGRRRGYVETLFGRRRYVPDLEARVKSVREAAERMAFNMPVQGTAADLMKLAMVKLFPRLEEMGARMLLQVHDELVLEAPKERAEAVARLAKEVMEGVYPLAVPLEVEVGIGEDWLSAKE

EKVX = test: Antitumor activity against human EKVX cells overexpressing c-myc after 48 hrs by SRB assay; type: functional; procedure, shortened: as §1
HCC 2998 = test: Antitumor activity against human HCC2998 cells overexpressing c-myc after 48 hrs by SRB assay; type: functional; settings: HCC 2998, 48 h; procedure, shortened: as §1
SF-295 = test: Antitumor activity against human SF295 cells overexpressing c-myc after 48 hrs by SRB assay; type: functional; settings: SF-295, 48 h; procedure, shortened: as §1
NCI-H226 = test: Antitumor activity against human NCI-H226 cells overexpressing c-myc after 48 hrs by SRB assay; type: functional; settings: NCI-H226, 48 h; procedure, shortened: as §1
SNB-75 = test: Antitumor activity against human SNB75 cells overexpressing c-myc after 48 hrs by SRB assay; type: functional; settings: SNB-75, 48 h; procedure, shortened: as §1

| SMILES | GI50 ([1]; read-out: GI50) | GI50 ([1]; read-out: pGI50 (converted)) | further results |
| --- | --- | --- | --- |
| Cc1onc(-c2c3ccccc3c(-c3ccccc3)c3ccccc23)c1C(=O)Nc1cc(C(=O)NCCCN(C)C)n(C)c1 | 0.95 µM | 1.95 µM | GI50 (SF-539): < 0.01 µM; Activity (Homo sapiens [2]): Active; GI50 (HOP-92): 0.0631 µM; GI50 (HOP-62): 0.0105 µM |
| CN(C)CCCNC(=O)c1cc(NC(=O)c2cc(NC(=O)c3onc(-c4c5ccccc5cc5ccccc45)c3C(=O)Nc3cc(C(=O)Nc4cc(C(=O)NCCCN(C)C)n(C)c4)n(C)c3)cn2C)cn1C | 20.4 µM | 20.4 µM |  |
| Cc1onc(-c2c3ccccc3cc3ccccc23)c1C(=O)Nc1cc(C(=O)Nc2cc(C(=O)NCCCN(C)C)n(C)c2)n(C)c1 | 10.5 µM | 12.3 µM | Activity (Mus musculus [3]): Toxic; Activity (Mus musculus [4]): Toxic; Activity (Mus musculus [5]): Toxic; Activity (Homo sapiens [6]): Active; Activity (DNA): Active; Activity (Mus musculus [7]): Non-toxic; Activity [8]: Active |
| Cc1onc(-c2c3ccccc3cc3ccccc23)c1C(=O)Nc1cc(C(=O)NCCCN(C)C)n(C)c1 | 7.94 µM | 7.94 µM | GI50 (HOP-62): 0.407 µM |
| CCOC(=O)c1c(-c2c3ccccc3nc3ccccc23)noc1C | 20.4 µM | 20.4 µM |  |
| C[n+]1ccc(-c2c3nc(c(-c4cc[n+](C)cc4)c4ccc([nH]4)c(-c4cc[n+](C)cc4)c4ccc([nH]4)c(-c4cc[n+](C)cc4)c4nc2C=C4)C=C3)cc1 |  |  | Activity (Homo sapiens [2]): Active |
| Cc1onc(-c2c3ccccc3cc3ccccc23)c1C(=O)Nc1cc(C(=O)N(CCCN(C)C)CCCN(C)C)n(C)c1 | 3.89 µM | 3.89 µM |  |
| Cc1onc(-c2c3ccccc3c(Cl)c3ccccc23)c1C(=O)Nc1cc(C(=O)NCCCN(C)C)n(C)c1 | 1.78 µM | 1.91 µM | Activity [9]: Active; Activity (Homo sapiens [2]): Active; GI50 (HOP-92): 0.0933 µM; Activity [10]: inactive |
| Cc1onc(-c2c3ccccc3cc3ccccc23)c1C(=O)N(CCCN(C)C)CCCN(C)C | 4.57 µM | 4.9 µM |  |
| Cc1onc(-c2c3ccccc3nc3ccccc23)c1C(=O)Nc1cc(C(=O)Nc2cc(C(=O)NCCCN(C)C)n(C)c2)n(C)c1 | 20.9 µM | 20.9 µM | GI50 (EKVX): 0.661 µM; GI50 (HCC 2998): 0.776 µM; GI50 (SF-295): 0.0302 µM |
| Cc1onc(-c2c3ccccc3cc3ccccc23)c1C(=O)NCCCN(C)C | 32.4 µM | 32.4 µM | GI50 (NCI-H226): < 0.01 µM |
| Cc1onc(-c2c3ccccc3cc3ccccc23)c1C(=O)Nc1cc(C(=O)Nc2cc(C(=O)N(CCCN(C)C)CCCN(C)C)n(C)c2)n(C)c1 | 15.5 µM | 15.5 µM |  |
| Cc1onc(-c2c3ccccc3c(Br)c3ccccc23)c1C(=O)Nc1cc(C(=O)NCCCN(C)C)n(C)c1 | 8.71 µM | 8.71 µM | GI50 (SNB-75): 0.158 µM |
